Results on 39 compounds are retold here after ChEMBL document CHEMBL4513216, “Probing the Open Global Health Chemical Diversity Library for Multistage-Active Starting Points for Next-Generation Antimalarials” (ACS Infect Dis, 2020).

A short description of the data set: Toxicity liver stage against HepG2, at 10uM. On the set-up: test concentration 10 uM, cell line HepG2-A16-CD81EGFP. Type of data set: cell-based. The settings on record: human, HepG2-A16-CD81EGFP cells; read-out: INHIBITION
A digest of the protocol:
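Uninfected HepG2-A16-CD81EGFP cells, 3 × 10^3 per well, 1536-well, plated on prespotted compound at 10 μM final, parasite-free screening media added to match infected plates; puromycin 10 μM positive, DMSO 0.5% negative; run in parallel with 48 h PbLuc assay at 37 °C, 5% CO2; viability by CellTiter-Glo luminescence, normalized to controls.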

Regarding `O=C(Cc1ccccn1)N1CC[C@]2(C[C@@H](Oc3ncccc3F)CO2)C1`, the cytotoxicity at 10 µM was -5.79%.

Consider `COc1ccc(CN(C(=O)C2CCCO2)c2ccncc2)cc1` (centres undefined), for which the cytotoxicity at 10 µM came to 1.86%.

`CC(C)N(Cc1ccccn1)C(=O)CN(C)C(=O)c1cccs1`: the cytotoxicity at 10 µM stood at 2.31%.

Regarding `O=C(NC1CC1)NC(c1ccc(F)cc1)C1CC1` (centres undefined), the cytotoxicity at 10 µM is -0.158%.

With `Cc1nc(CN2CCN(C(=O)CCc3cccnc3)CC2)no1`, the cytotoxicity at 10 µM was -8.64%.

Regarding `O=C(CCc1ccc(F)c(F)c1)N1CCCCC1Cn1cccn1` (centres undefined), the cytotoxicity at 10 µM was -8.01%.

As for `O=C(NCc1ccccc1F)NCC(O)c1cccc(F)c1` (centres undefined), the cytotoxicity at 10 µM was -2.95%.

Take `CC(C)(C)n1ncc2c1CCCC2NCc1ccc2ncccc2c1` (centres undefined): the cytotoxicity at 10 µM was determined as 7.74%.

`CCCC12CN3CC(CCC)(CN(C1)C3c1[nH]c(=O)[nH]c(=O)c1C)C2=O` (centres undefined): the cytotoxicity at 10 µM was found to be 4.17%.

Regarding `COCCCN1Cc2cccc(NC(=O)c3ccccc3C)c2C1`, the cytotoxicity at 10 µM worked out at 13.4%.

Take `CC(NC(=O)NCc1cccnc1N(C)C)c1ccc(F)cc1` (centres undefined): the cytotoxicity at 10 µM is -1.19%.

Take `CC(NC(=O)NCCCn1cncn1)c1ccccc1F` (centres undefined): the cytotoxicity at 10 µM was -13.3%.

As for `Cc1ccc(CN2CCC3(CCN(Cc4ccncc4)CC3)CC2)cc1`, the cytotoxicity at 10 µM came out at 8.4%.

Consider `O=C(Nc1ccccc1CCc1ccccn1)NC1CCOCC1`, for which the cytotoxicity at 10 µM is 6.1%.

For the compound `CN(Cc1ccc(Cl)s1)C(=O)CN(C)C1CCCc2ccccc21` (centres undefined), the cytotoxicity at 10 µM is 21.4%.

For `C[C@@H]1CN(CC(=O)NCc2ccccn2)C[C@]1(C)O`, the cytotoxicity at 10 µM is -5.68%.

As to `O=C(NCc1nnc2n1CCC2)N1CCc2sccc2C1`, the cytotoxicity at 10 µM was -12.5%.

On to `CN(C)C1CCCN(C(=O)NCCNC(=O)C2CCCCC2)C1` (centres undefined), for which the cytotoxicity at 10 µM is -1.69%.

Regarding `Cc1noc(C(C)Nc2ccc3c(c2)CCC3)n1` (centres undefined), the cytotoxicity at 10 µM is 1.84%.

On to `O=C(C1CCCC1)N1CCOC(c2nc(-c3ncccn3)no2)C1` (centres undefined), for which the cytotoxicity at 10 µM was -2.3%.

In the case of `CCCN(CCO)C(=O)c1cc(COc2ccc3c(c2)CCCC3)on1`, the cytotoxicity at 10 µM is -159%.

As for `O=C(CCNCc1cccc(O)c1)N1CCc2sccc2C1`, the cytotoxicity at 10 µM worked out at 16%.

For `CCN1CCN(c2ccc(CNC(=O)c3c(C)noc3C)cn2)CC1`, the cytotoxicity at 10 µM is 0.265%.

`COCCN1CCCC(O)(CN2CCN(c3ccncc3C)CC2)C1=O` (centres undefined): the cytotoxicity at 10 µM was -6.45%.

Consider `CC(=O)c1ccc(NC(=O)N(CCN(C)C)Cc2ccc(C)s2)cc1`, for which the cytotoxicity at 10 µM was -16.5%.

Consider `O=C(N1CCOCC1)[C@@]12CCO[C@@H]1CCN(CC1CCC1)C2`, for which the cytotoxicity at 10 µM is 11.1%.

For the compound `Cc1ccc(N2CCN(C(=O)CCC(F)(F)F)C(C)C2)cc1` (centres undefined), the cytotoxicity at 10 µM was -143%.

Consider `NCc1cccc(-c2cccnc2C(=O)NCCN2CCCC2)c1`, for which the cytotoxicity at 10 µM was -6.9%.

With `COc1cc(N2CC[C@H]3O[C@@H](C(=O)NC4CCCC4)CC[C@H]32)ncn1`, the cytotoxicity at 10 µM was 13.2%.

As for `Cc1csc2c(N3CCC(NCCCc4ccncc4)CC3)ncnc12`, the cytotoxicity at 10 µM was -1.54%.

Consider `O=C(CN1CCCS1(=O)=O)Nc1ccc(OC(F)F)cc1`, for which the cytotoxicity at 10 µM stood at 1.34%.

On to `COc1ccc(CC(=O)NC2CCN(CC(F)F)CC2)cc1OC`, for which the cytotoxicity at 10 µM was -8.48%.

Consider `Cc1cc(C(=O)N2CCc3c(ncn3CCc3ccccc3)C2)on1`, for which the cytotoxicity at 10 µM is -3.58%.

For the compound `Cc1nc(CCCNC(=O)C2CC(=O)N(C3CCCC3)C2)sc1C` (centres undefined), the cytotoxicity at 10 µM was 3.01%.

Turning to `Cc1ccc(NC(=O)N2CCCC2)c(OCC2CCCO2)c1` (centres undefined), the cytotoxicity at 10 µM was found to be 6.36%.

Turning to `O=C1C[C@H]2[C@@H](CCN2C(=O)Cc2cccs2)N1CC1CC1`, the cytotoxicity at 10 µM was 3.2%.

Turning to `CCOc1ccccc1CN1CCc2nc3ccsc3c(=O)n2CC1`, the cytotoxicity at 10 µM is -5.81%.

As for `Cc1ncc2c(n1)CN(CCOc1ccc3c(c1)CCC(=O)N3)CC2`, the cytotoxicity at 10 µM is -8.12%.

As to `CC(C)(N)C(=O)N1CCCC(c2cncc(Oc3cccnc3)n2)C1` (centres undefined), the cytotoxicity at 10 µM was -20.6%.
